Experimental findings from ChEMBL document CHEMBL4145582, “Cytotoxic and Antibacterial Eremophilane Sesquiterpenes from the Marine-Derived Fungus Cochliobolus lunatus SCSIO41401” (J Nat Prod, 2018) are described below.

In brackets after ≈: the same amount, converted by molar mass. Activity calls are given as the source filed them. The calls are words filed in the database; no cut-off is given here. Bounds are passed on as bounds.

One assay has as its system ACHN. The assay can be described thus: Cytotoxicity against human ACHN cells after 72 hrs by CCK8 assay. It is filed as functional, cell-based. In a few lines: (§1)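 Renal cancer lines ACHN, 786-O and OS-RC-2; cell viability read by CCK-8 assay, with sorafenib as positive control.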
On the technique in general: Tetrazolium assays rely on reduction of a dye to a coloured formazan, in cell work by metabolically active cells.

The test system of the next assay is 786-0. Nature of the assay: Cytotoxicity against human 786-O cells after 72 hrs by CCK8 assay. The format is functional, cell-based. The settings on record: for IC50: 786-0, 72 h. Summed up:
as §1

Another assay deals with OS-RC-2. The assay can be described thus: Cytotoxicity against human OS-RC2 cells after 72 hrs by CCK8 assay. The format is functional, cell-based. The settings on record: for IC50: OS-RC-2, 72 h. In a few lines: as §1
The next assay concerns HepG2. Nature of the assay: Cytotoxicity against human HepG2 cells after 6 days by MTT assay. It is filed as functional, cell-based. The note with it: for IC50: HepG2, 144 h. Summed up: (§2)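 HepG-2 and SGC7901 cells; growth inhibition read by MTT method, with 5-fluorouracil as positive control.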
Another assay has as its system SGC-7901. Nature of the assay: Cytotoxicity against human SGC7901 cells after 6 days by MTT assay. The format is functional, cell-based. The note with it: for IC50: SGC-7901, 144 h. In a few lines: as §2
In a further assay the test system is Escherichia coli. The assay can be described thus: Antimicrobial activity against Escherichia coli ATCC 25922 after 24 hrs by serial dilution method. The settings on record: for MIC: ATCC 25922, 24 h. It is filed as functional. Summed up: (§3)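 Serial broth dilution in 96-well microtiter plates. Compounds and controls are dissolved in DMSO as stock. Bacteria are grown overnight at 37 °C, then diluted to 10^6 cfu/mL. E. coli and S. aureus are grown in Luria–Bertani broth. P. multocida and E. rhusiopathiae are grown in trypticase soy broth with 10% calf serum. Plates are incubated at 37 °C for 24 h and read at 630 nm.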

The test system of another assay is Staphylococcus aureus. The assay can be described thus: Antimicrobial activity against Staphylococcus aureus subsp. aureus Rosenbach ATCC 25923 after 24 hrs by serial dilution method. The settings on record: for MIC: Rosenbach ATCC 25923, 24 h. It is filed as functional. Summed up: as §3
Assay [1] relates to Erysipelothrix rhusiopathiae. Nature of the assay: Antimicrobial activity against Erysipelothrix rhusiopathiae ATCC 19414 after 24 hrs by serial dilution method. The format is functional. The settings on record: for MIC: ATCC 19414, 24 h. Summed up:
as §3

The subject of a further assay is Pasteurella multocida. Nature of the assay: Antimicrobial activity against Pasteurella multocida subsp. multocida ATCC 43137 after 24 hrs by serial dilution method. The format is functional. The note with it: for MIC: ATCC 43137, 24 h. In a few lines:
as §3

Turning to `CC[C@@H]1OC(=O)c2cc(O)c(O)cc21`, the IC50 was 34 µM with ACHN; 28 µM in the assay on 786-0; > 50 µM with OS-RC-2; > 50 µM in the assay with HepG2; > 50 µM in the assay on SGC-7901. Further, the MIC (with Escherichia coli; with Staphylococcus aureus; in assay [1]; against Pasteurella multocida) was > 100 µg/mL each time.

On to `C=C(C=O)[C@]1(O)C[C@@]2(C)C(=CC1=O)C=C[C@H](OC(=O)/C=C/C(C)=C/[C@@H](C)CC)[C@@H]2C`, for which the IC50 was found to be 4.3 µM with ACHN; 2.5 µM in the assay on 786-0; 3.7 µM in the assay on OS-RC-2; 1.4 µM with HepG2; 1.4 µM with SGC-7901. For the same molecule, the MIC against Escherichia coli was > 100 µg/mL; in the assay on Staphylococcus aureus, 1.5 µg/mL (≈ 3.64 µM); in assay [1] it was 13 µg/mL (≈ 31.5 µM); against Pasteurella multocida, 13 µg/mL (≈ 31.5 µM).

Turning to `O=c1[nH]cc(F)c(=O)[nH]1` [FLUOROURACIL], the IC50 in the assay with HepG2 and with SGC-7901 was 12 µM each time.

For `CNC(=O)c1cc(Oc2ccc(NC(=O)Nc3ccc(Cl)c(C(F)(F)F)c3)cc2)ccn1` [SORAFENIB], the IC50 with ACHN is 3.5 µM; with 786-0, 5.3 µM; in the assay with OS-RC-2, 15 µM.

For `C=C(CO)[C@]1(O)C[C@@]2(C)C(=CC1=O)C=CC[C@@H]2C`, the IC50 with ACHN, in the assay with 786-0, with OS-RC-2, in the assay on HepG2 and with SGC-7901 was > 50 µM each time. The minimal inhibitory concentration (MIC) (in the assay on Escherichia coli; against Staphylococcus aureus; in assay [1]; with Pasteurella multocida) was > 100 µg/mL each time.

Turning to `CN[C@@H]1[C@H](O[C@H]2[C@H](O[C@H]3[C@H](O)[C@@H](O)[C@H](N=C(N)N)[C@@H](O)[C@@H]3N=C(N)N)O[C@@H](C)[C@]2(O)C=O)O[C@@H](CO)[C@H](O)[C@H]1O` [STREPTOMYCIN], the minimum inhibitory concentration (MIC) in the assay with Escherichia coli worked out at 25 µg/mL (≈ 43 µM).

For the molecule `Cc1cc(O)c2c(c1)C(=O)c1cc(O)cc(O)c1C2=O` [EMODIN], the IC50 was found to be 1.7 µM in the assay on HepG2 and 5.6 µM in the assay with SGC-7901. Besides, the MIC was > 100 µg/mL with Escherichia coli, 100 µg/mL (≈ 370 µM) against Staphylococcus aureus, > 100 µg/mL in assay [1] and > 100 µg/mL with Pasteurella multocida.

Take `COC(=O)[C@]12Oc3cc(C)c(-c4ccc(O)c5c4O[C@@]4(C(=O)OC)C(=C(O)C[C@@H](C)[C@H]4O)C5=O)c(O)c3C(=O)C1=C(O)CC[C@H]2O`: the IC50 was > 50 µM with ACHN; 46 µM in the assay with 786-0; > 50 µM with OS-RC-2; > 50 µM in the assay with HepG2; > 50 µM in the assay with SGC-7901. Besides, the minimal inhibitory concentration (MIC) against Escherichia coli was > 100 µg/mL; in the assay with Staphylococcus aureus it was 50 µg/mL (≈ 78.3 µM); in assay [1] it was 25 µg/mL (≈ 39.1 µM); against Pasteurella multocida, 13 µg/mL (≈ 20.4 µM).

Consider `Cc1cc(=O)c2c(C)cc(O)cc2o1`, for which the result in the assay with ACHN, in the assay with 786-0, with OS-RC-2, with HepG2, with SGC-7901 and with Escherichia coli was inactive. Besides, the outcome (with Staphylococcus aureus; in [1]; in the assay on Pasteurella multocida) was inactive.

Take `CC[C@@H]1OC(=O)c2c1ccc(O)c2O`: the IC50 in the assay with ACHN, in the assay on 786-0, in the assay on OS-RC-2, in the assay on HepG2 and in the assay with SGC-7901 was > 50 µM each time. Besides, the MIC (against Escherichia coli; against Staphylococcus aureus; in [1]; against Pasteurella multocida) was > 100 µg/mL throughout.

Turning to `CC1(C)S[C@@H]2[C@H](NC(=O)Cc3ccccc3)C(=O)N2[C@H]1C(=O)O` [PENICILLIN G], the MIC (in the assay with Staphylococcus aureus; in [1]; with Pasteurella multocida) was 13 µg/mL (≈ 38.9 µM) in each case.

Take `CC[C@@H]1OC(=O)c2cc(O)ccc21`: the IC50 in the assay with ACHN, in the assay on 786-0, in the assay on OS-RC-2, in the assay on HepG2 and in the assay with SGC-7901 was > 50 µM in each case. Further, the MIC (in the assay on Escherichia coli; with Staphylococcus aureus; in assay [1]; with Pasteurella multocida) was > 100 µg/mL throughout.

As a reminder, the IC50 is the concentration that gives 50% inhibition. A higher IC50 goes with a need for much substance. The term MIC denotes the lowest concentration that inhibits growth of the organism. Higher therefore signals a less susceptible organism.
